The target of this assay is Kappa-type opioid receptor (Homo sapiens, UniProt P41145). The assay can be described thus: Agonist activity at human KOR expressed in CHO cells assessed as inhibition of forskolin-induced cAMP accumulation after 30 mins by luminescence assay. Format: functional, cell-based. In short, it runs like this:
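CHO cells stably expressing KOR or MOR, plated at 10 000 cells/well and incubated overnight at 37 °C. Compounds given as 10-point serial dilutions (1% DMSO final) with 20 μM forskolin final in HBSS/10 mM HEPES. Incubation 30 min at 37 °C, then detection reagents overnight at room temperature. HitHunter cAMP luminescence read-out; data normalized to vehicle and forskolin-only controls, nonlinear regression.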
Background: Changes in cAMP serve as a functional read-out for many G protein-coupled receptors.
Chain of Kappa-type opioid receptor (P41145 whole entry): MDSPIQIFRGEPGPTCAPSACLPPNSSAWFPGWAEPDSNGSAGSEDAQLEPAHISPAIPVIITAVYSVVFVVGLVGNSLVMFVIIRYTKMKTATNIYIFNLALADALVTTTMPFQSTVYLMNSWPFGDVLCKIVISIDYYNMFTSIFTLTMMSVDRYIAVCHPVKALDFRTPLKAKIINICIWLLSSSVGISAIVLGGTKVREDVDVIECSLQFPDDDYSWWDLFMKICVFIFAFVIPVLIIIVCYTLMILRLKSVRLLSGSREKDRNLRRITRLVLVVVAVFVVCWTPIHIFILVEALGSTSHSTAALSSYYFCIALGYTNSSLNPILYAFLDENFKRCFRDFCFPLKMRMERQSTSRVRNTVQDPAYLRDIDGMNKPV
What is called EC50 is the concentration needed to bring the measured effect to its halfway point. One may read the Emax as the maximal effect, on the per cent scale that the assay sets. Turning to `CCc1occc1[C@@H]1C[C@]2(C)[C@H]3C(=O)[C@@H](OC(C)=O)C[C@@H](C(=O)OC)[C@]3(C)CC[C@H]2C(=O)O1`, the EC50 was 2.9 nM and the Emax stood at 100%.
Regarding `COC(=O)[C@@H]1C[C@H](OC(C)=O)C(=O)[C@H]2[C@@]1(C)CC[C@H]1C(=O)O[C@H](c3ccoc3-c3cccc(F)c3)C[C@]21C`, the EC50 is 12 nM and the Emax stood at 100%.
The corresponding values for `COC(=O)[C@@H]1C[C@H](OC(C)=O)C(=O)[C@H]2[C@@]1(C)CC[C@H]1C(=O)O[C@H](c3ccoc3-c3ccc(F)cc3)C[C@]21C` are 54 nM and 100%.
The corresponding values for `COC(=O)[C@@H]1C[C@H](OC(C)=O)C(=O)[C@H]2[C@@]1(C)CC[C@H]1C(=O)O[C@H](c3ccoc3-c3ccoc3)C[C@]21C` are 6.5 nM and 100%.
For `COC(=O)[C@@H]1C[C@H](OC(C)=O)C(=O)[C@H]2[C@@]1(C)CC[C@H]1C(=O)O[C@H](c3ccoc3-c3ccccc3F)C[C@]21C`, the EC50 was 1.2 nM and the Emax is 100%.
As for `COC(=O)[C@@H]1C[C@H](OC(C)=O)C(=O)[C@H]2[C@@]1(C)CC[C@H]1C(=O)O[C@H](c3ccoc3-c3ccc(C(F)(F)F)cc3)C[C@]21C`, the EC50 came to 1020 nM and the Emax is 100%.
With `COC(=O)[C@@H]1C[C@H](OC(C)=O)C(=O)[C@H]2[C@@]1(C)CC[C@H]1C(=O)O[C@H](c3ccoc3-c3cccc(OC)c3)C[C@]21C`, the EC50 was 8.6 nM and the maximum response (Emax) was 100%.
The corresponding values for `COC(=O)[C@@H]1C[C@H](OC(C)=O)C(=O)[C@H]2[C@@]1(C)CC[C@H]1C(=O)O[C@H](c3ccoc3-c3ccccc3OC)C[C@]21C` are 10 nM and 100%.
Turning to `COC(=O)[C@@H]1C[C@H](OC(C)=O)C(=O)[C@H]2[C@@]1(C)CC[C@H]1C(=O)O[C@H](c3ccoc3-c3cccc([N+](=O)[O-])c3)C[C@]21C`, the EC50 was 450 nM and the Emax was 100%.
The corresponding values for `COC(=O)[C@@H]1C[C@H](OC(C)=O)C(=O)[C@H]2[C@@]1(C)CC[C@H]1C(=O)O[C@H](c3ccoc3-c3cccc4ccccc34)C[C@]21C` are 37 nM and 100%.
On to `COC(=O)[C@@H]1C[C@H](OC(C)=O)C(=O)[C@H]2[C@@]1(C)CC[C@H]1C(=O)O[C@H](c3cc(C)oc3C)C[C@]21C`, for which the EC50 is 250 nM and the Emax worked out at 100%.
Regarding `COC(=O)[C@@H]1C[C@H](OC(C)=O)C(=O)[C@H]2[C@@]1(C)CC[C@H]1C(=O)O[C@H](c3cc(Br)oc3Br)C[C@]21C`, the EC50 stood at 240 nM and the Emax is 100%.
The corresponding values for `COC(=O)[C@@H]1C[C@H](OC(C)=O)C(=O)[C@H]2[C@@]1(C)CC[C@H]1C(=O)O[C@H](c3ccoc3C#Cc3ccccc3OC)C[C@]21C` are 6100 nM and 100%.
On the same counts, the results for `COC(=O)[C@@H]1C[C@H](OC(C)=O)C(=O)[C@H]2[C@@]1(C)CC[C@H]1C(=O)O[C@H](c3ccoc3-c3cccc(N)c3)C[C@]21C` are 630 nM and 100%.
For the molecule `COC(=O)[C@@H]1C[C@H](OC(C)=O)C(=O)[C@H]2[C@@]1(C)CC[C@H]1C(=O)O[C@H](c3ccoc3-c3ccsc3)C[C@]21C`, the EC50 is 4.3 nM and the Emax came to 100%.
Turning to `COC(=O)[C@@H]1C[C@H](OC(C)=O)C(=O)[C@H]2[C@@]1(C)CC[C@H]1C(=O)O[C@H](c3ccoc3CCc3ccccc3)C[C@]21C`, the EC50 came to 38 nM and the Emax was found to be 100%.
`COC(=O)[C@@H]1C[C@H](OC(C)=O)C(=O)[C@H]2[C@@]1(C)CC[C@H]1C(=O)O[C@H](c3ccoc3-c3ccccc3C)C[C@]21C`: the EC50 was found to be 5.4 nM and the Emax came out at 100%.
The corresponding values for `C=Cc1occc1[C@@H]1C[C@]2(C)[C@H]3C(=O)[C@@H](OC(C)=O)C[C@@H](C(=O)OC)[C@]3(C)CC[C@H]2C(=O)O1` are 0.96 nM and 100%.
Regarding `COC(=O)[C@@H]1C[C@H](OC(C)=O)C(=O)[C@H]2[C@@]1(C)CC[C@H]1C(=O)O[C@H](c3ccoc3C#N)C[C@]21C`, the EC50 is 9.4 nM and the Emax came to 100%.
Take `COC(=O)[C@@H]1C[C@H](OC(C)=O)C(=O)[C@H]2[C@@]1(C)CC[C@H]1C(=O)O[C@H](c3ccoc3-c3ccccc3[N+](=O)[O-])C[C@]21C`: the EC50 turned out to be 360 nM and the Emax amounted to 100%.
With `COC(=O)[C@@H]1C[C@H](OC(C)=O)C(=O)[C@H]2[C@@]1(C)CC[C@H]1C(=O)O[C@H](c3ccoc3C(F)(F)F)C[C@]21C`, the EC50 turned out to be 31 nM and the Emax came to 100%.
For `COC(=O)[C@@H]1C[C@H](OC(C)=O)C(=O)[C@H]2[C@@]1(C)CC[C@H]1C(=O)O[C@H](c3ccoc3-c3ccc(C)cc3)C[C@]21C`, the EC50 turned out to be 2.3 nM and the Emax was determined as 100%.
The corresponding values for `COC(=O)[C@@H]1C[C@H](OC(C)=O)C(=O)[C@H]2[C@@]1(C)CC[C@H]1C(=O)O[C@H](c3ccoc3-c3ccccc3)C[C@]21C` are 1.3 nM and 100%.
On the same counts, the results for `COC(=O)[C@@H]1C[C@H](OC(C)=O)C(=O)[C@H]2[C@@]1(C)CC[C@H]1C(=O)O[C@H](c3ccoc3-c3ccc4ccccc4c3)C[C@]21C` are 25 nM and 100%.
On the same counts, the results for `COC(=O)[C@@H]1C[C@H](OC(C)=O)C(=O)[C@H]2[C@@]1(C)CC[C@H]1C(=O)O[C@H](c3ccoc3-c3ccc(N)cc3)C[C@]21C` are 620 nM and 65%.
Regarding `COC(=O)[C@@H]1C[C@H](OC(C)=O)C(=O)[C@H]2[C@@]1(C)CC[C@H]1C(=O)O[C@H](c3ccoc3C=O)C[C@]21C`, the EC50 amounted to 7.3 nM and the Emax stood at 100%.
The corresponding values for `COC(=O)[C@@H]1C[C@H](OC(C)=O)C(=O)[C@H]2[C@@]1(C)CC[C@H]1C(=O)O[C@H](c3ccoc3C#Cc3ccccc3)C[C@]21C` are 100 nM and 100%.
For the molecule `COC(=O)[C@@H]1C[C@H](OC(C)=O)C(=O)[C@H]2[C@@]1(C)CC[C@H]1C(=O)O[C@H](c3ccoc3C3CC3)C[C@]21C`, the EC50 turned out to be 1 nM and the Emax came to 100%.
The corresponding values for `COC(=O)[C@@H]1C[C@H](OC(C)=O)C(=O)[C@H]2[C@@]1(C)CC[C@H]1C(=O)O[C@H](c3ccoc3-c3ccccc3C(F)(F)F)C[C@]21C` are 8.4 nM and 100%.
On to `COC(=O)[C@@H]1C[C@H](OC(C)=O)C(=O)[C@H]2[C@@]1(C)CC[C@H]1C(=O)O[C@H](c3ccoc3/C=C/c3ccccc3)C[C@]21C`, for which the EC50 worked out at 20 nM and the Emax was 100%.
On the same counts, the results for `COC(=O)[C@@H]1C[C@H](OC(C)=O)C(=O)[C@H]2[C@@]1(C)CC[C@H]1C(=O)O[C@H](c3ccoc3CO)C[C@]21C` are 3.3 nM and 100%.
For the molecule `COC(=O)[C@@H]1C[C@H](OC(C)=O)C(=O)[C@H]2[C@@]1(C)CC[C@H]1C(=O)O[C@H](c3coc(C(F)(F)F)c3)C[C@]21C`, the EC50 amounted to 3.1 nM and the Emax is 100%.
On the same counts, the results for `COC(=O)[C@@H]1C[C@H](OC(C)=O)C(=O)[C@H]2[C@@]1(C)CC[C@H]1C(=O)O[C@H](c3ccoc3C#CCCCO)C[C@]21C` are 890 nM and 100%.
The corresponding values for `COC(=O)[C@@H]1C[C@H](OC(C)=O)C(=O)[C@H]2[C@@]1(C)CC[C@H]1C(=O)O[C@H](c3ccoc3-c3ccc(OC)cc3)C[C@]21C` are 16 nM and 100%.
Regarding `COC(=O)[C@@H]1C[C@H](OC(C)=O)C(=O)[C@H]2[C@@]1(C)CC[C@H]1C(=O)O[C@H](c3ccoc3-c3cccc(C)c3)C[C@]21C`, the EC50 came to 3.4 nM and the Emax was 100%.
For the molecule `CCCC#Cc1occc1[C@@H]1C[C@]2(C)[C@H]3C(=O)[C@@H](OC(C)=O)C[C@@H](C(=O)OC)[C@]3(C)CC[C@H]2C(=O)O1`, the EC50 is 9250 nM and the Emax was determined as 100%.
With `COC(=O)[C@@H]1C[C@H](OC(C)=O)C(=O)[C@H]2[C@@]1(C)CC[C@H]1C(=O)O[C@H](c3ccoc3-c3ccc([N+](=O)[O-])cc3)C[C@]21C`, the EC50 is 170 nM and the Emax was determined as 100%.
The corresponding values for `COC(=O)[C@@H]1C[C@H](OC(C)=O)C(=O)[C@H]2[C@@]1(C)CC[C@H]1C(=O)O[C@H](c3ccoc3-c3ccccc3N)C[C@]21C` are 430 nM and 100%.
The corresponding values for `CC#Cc1occc1[C@@H]1C[C@]2(C)[C@H]3C(=O)[C@@H](OC(C)=O)C[C@@H](C(=O)OC)[C@]3(C)CC[C@H]2C(=O)O1` are 26 nM and 100%.
On to `COC(=O)[C@@H]1C[C@H](OC(C)=O)C(=O)[C@H]2[C@@]1(C)CC[C@H]1C(=O)O[C@H](c3ccoc3-c3cccc(C(F)(F)F)c3)C[C@]21C`, for which the EC50 came to 27 nM and the Emax came to 100%.
On the same counts, the results for `COC(=O)[C@@H]1C[C@H](OC(C)=O)C(=O)[C@H]2[C@@]1(C)CC[C@H]1C(=O)O[C@H](c3ccoc3C#Cc3ccccc3C(F)(F)F)C[C@]21C` are 430 nM and 100%.
With `COC(=O)[C@@H]1C[C@H](OC(C)=O)C(=O)[C@H]2[C@@]1(C)CC[C@H]1C(=O)O[C@H](c3ccoc3-c3ccco3)C[C@]21C`, the EC50 was found to be 6.7 nM and the Emax is 100%.

These data come from ChEMBL document CHEMBL3351247 (J Med Chem, 2014).
